From ChEMBL document CHEMBL3352732, “Nannozinones and sorazinones, unprecedented pyrazinones from myxobacteria” (J Nat Prod, 2014) come the findings set out here.

Assay [1] in a line: Cytotoxicity against human SKOV3 cells by MTT assay. Format: functional, cell-based. The conditions noted are these: SK-OV-3. The method in brief:
(§1)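 MTT assay in 96-well plates, giving IC50. Media: DMEM for KB-3-1, A431, A549 and L929; F12K for PC-3; RPMI for MCF-7; EBM-2 for HUVEC; McCoy's for SKOV-3. All media had 10% FBS, and cells were kept at 37 °C under 10% CO2. Methanol served as negative control and epothilone A as positive control.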
A general note: Formazan colour is commonly taken as a measure of viable cells.

For a further assay, the system named is Escherichia coli. Put plainly: Antimicrobial activity against Escherichia coli 1116 after 24 to 48 hrs by serial dilution method. It is filed as functional. The method in brief:
(§2)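 Compounds from 1 mg/mL stock, 2 and 20 μL aliquots, serially diluted 1:1 in 0.15 mL medium in microtiter plates. Shaken at 160 rpm, 30 °C, 24−48 h. MIC is the lowest concentration preventing visible growth.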

The subject of the next assay is Wickerhamomyces anomalus. Description: Antimicrobial activity against Wickerhamomyces anomalus 6766 after 24 to 48 hrs by serial dilution method. It is filed as functional. The method in brief:
(§3)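 Yeasts and filamentous fungi tested in MYC medium (1.0% glucose, 1.0% phytone peptone, 50 mM HEPES, pH 7.0). Aliquots of 2 and 20 μL from 1 mg/mL stock, 1:1 serial dilution in 0.15 mL medium in microtiter plates. Incubated at 30 °C with shaking at 160 rpm for 24−48 h. MIC read as the lowest concentration with no visible growth.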

The test system of a further assay is Saccharomyces cerevisiae. Put plainly: Antimicrobial activity against Saccharomyces cerevisiae 70449 after 24 to 48 hrs by serial dilution method. It is filed as functional. The method in brief:
as §3

For a further assay, the system named is Nocardia sp. Put plainly: Antimicrobial activity against Nocardia sp. 43069 after 24 to 48 hrs by serial dilution method. It is filed as functional. The essentials:
as §2

The next assay deals with A549. Put plainly: Cytotoxicity against human A549 cells by MTT assay. Format: functional, cell-based. The essentials: as §1
A further assay deals with MCF7. Description: Cytotoxicity against human MCF7 cells by MTT assay. Format: functional, cell-based. The essentials: as §1
Assay [2] has as its system Chromobacterium violaceum. Put plainly: Antimicrobial activity against Chromobacterium violaceum 30191 after 24 to 48 hrs by serial dilution method. Format: functional. The essentials: as §2
Assay [3] is described as follows: Cytotoxicity against human PC3 cells by MTT assay. Format: functional, cell-based. Particulars: PC-3. The method in brief: as §1
A further assay concerns L929. Description: Cytotoxicity against mouse L929 cells by MTT assay. It is filed as functional, cell-based. The method in brief: as §1
The test system of a further assay is Staphylococcus aureus. Description: Antimicrobial activity against Staphylococcus aureus 346 after 24 to 48 hrs by serial dilution method. Format: functional. The method in brief:
as §2

The next assay deals with Paenibacillus polymyxa. Put plainly: Antimicrobial activity against Paenibacillus polymyxa 36 after 24 to 48 hrs by serial dilution method. Format: functional. The method in brief:
as §2

The subject of the next assay is Candida albicans. Description: Antimicrobial activity against Candida albicans 1665 after 24 to 48 hrs by serial dilution method. It is filed as functional. The essentials:
as §3

The nature of assay [4]: Cytotoxicity against human KB3-1 cells by MTT assay. It is filed as functional, cell-based. Particulars: KB 3-1. The essentials:
as §1

Another assay concerns Pseudomonas aeruginosa. Description: Antimicrobial activity against Pseudomonas aeruginosa 50071 after 24 to 48 hrs by serial dilution method. Format: functional. The method in brief:
as §2

Another assay has as its system Mucor hiemalis. Put plainly: Antimicrobial activity against Mucor hiemalis 2656 after 24 to 48 hrs by serial dilution method. It is filed as functional. The method in brief:
as §3

The next assay concerns Trichosporon oleaginosus. Put plainly: Antimicrobial activity against Trichosporon oleaginosus 11815 after 24 to 48 hrs by serial dilution method. It is filed as functional. Particulars: Cutaneotrichosporon oleaginosum. The essentials: as §3
For assay [5], the system named is Mycolicibacterium diernhoferi. Put plainly: Antimicrobial activity against Mycobacterium diernhoferi 43542 after 24 to 48 hrs by serial dilution method. Format: functional. The method in brief: as §2
Another assay relates to HUVEC. Description: Cytotoxicity against HUVEC cells by MTT assay. Format: functional, cell-based. The conditions noted are these: Homo sapiens. The essentials: as §1
In the next assay the test system is A-431. Description: Cytotoxicity against human A431 cells by MTT assay. Format: functional, cell-based. The method in brief: as §1

≈ marks a conversion by molar mass, not a printed value.

Broadly, the IC50 is the midpoint of a concentration-inhibition curve. The low end stands for greater potency, the high end for weaker potency. By MIC is commonly meant the lowest concentration that inhibits growth of the organism. A high value points to weaker potency. As for `COC(=O)c1c[nH]c2ccccc12`, the IC50 in assay [1] is greater than 56800 nM; with A549 it was greater than 56.8 µM; in the assay on MCF7, greater than 56.8 µM; in [3], greater than 56.8 µM; with L929, greater than 56.8 µM; in assay [4], greater than 56.8 µM. Moreover, the minimum inhibitory concentration (MIC) with Escherichia coli is greater than 66.6 µg/mL; in the assay with Wickerhamomyces anomalus (Hansenula anomala), greater than 66.6 µg/mL; with Saccharomyces cerevisiae, greater than 66.6 µg/mL; in the assay on Nocardia sp. it was 33.3 µg/mL (≈ 190 µM); in assay [2], greater than 66.6 µg/mL; with Staphylococcus aureus it was greater than 66.6 µg/mL. In addition, the MIC (with Paenibacillus polymyxa; with Candida albicans; in the assay on Pseudomonas aeruginosa; against Mucor hiemalis; against Trichosporon oleaginosus; in [5]) was greater than 66.6 µg/mL each time.
`CN(C)[C@@H]1C(O)=C(C(N)=O)C(=O)[C@@]2(O)C(O)=C3C(=O)c4c(O)cccc4[C@@](C)(O)[C@H]3[C@H](O)[C@@H]12.Cl` [OXYTETRACYCLINE HYDROCHLORIDE]: the minimal inhibitory concentration (MIC) against Escherichia coli turned out to be 0.42 µg/mL; against Nocardia sp. it was 0.52 µg/mL; in [2], 1 µg/mL; in the assay with Staphylococcus aureus, 0.52 µg/mL; against Paenibacillus polymyxa, 6.7 µg/mL; in [5], 0.52 µg/mL.
As to `C/C(=C\c1csc(C)n1)[C@@H]1C[C@@H]2O[C@@H]2CCC[C@H](C)[C@H](O)[C@@H](C)C(=O)C(C)(C)[C@@H](O)CC(=O)O1` [EPOTHILONE A], the IC50 in assay [1] stood at 1.3 nM; with MCF7, 0.0022 µM; in [3], 0.0024 µM; in the assay with L929 it was 0.0077 µM; in assay [4] it was 0.0096 µM.
Regarding NYSTATIN, the MIC worked out at 16.6 µg/mL in the assay on Wickerhamomyces anomalus; 16.6 µg/mL in the assay with Saccharomyces cerevisiae; 8.3 µg/mL against Candida albicans; 2.1 µg/mL against Mucor hiemalis; 4.2 µg/mL against Trichosporon oleaginosus.
GENTAMICIN registered an MIC against Pseudomonas aeruginosa of 42 µg/mL.
As to `O=c1cnc(CCc2ccccc2)c2n1CCC2`, the half-inhibitory concentration (IC50) is greater than 41500 nM in assay [1]; greater than 41.5 µM in the assay with HUVEC; greater than 41.5 µM in the assay with A-431; greater than 41.5 µM in the assay with A549; greater than 41.5 µM in the assay on MCF7; greater than 41.5 µM in assay [3]. Further, the IC50 (in the assay on L929; in assay [4]) was greater than 41.5 µM each time. Moreover, the minimal inhibitory concentration (MIC) against Escherichia coli is 66.6 µg/mL (≈ 277 µM); with Wickerhamomyces anomalus (Hansenula anomala), greater than 66.6 µg/mL; in the assay on Saccharomyces cerevisiae it was 66.6 µg/mL (≈ 277 µM); in the assay with Nocardia sp. it was 66.6 µg/mL (≈ 277 µM); in [2], 66.6 µg/mL (≈ 277 µM); against Staphylococcus aureus it was 66.6 µg/mL (≈ 277 µM). Besides, the minimum inhibitory concentration (MIC) against Paenibacillus polymyxa worked out at 66.6 µg/mL (≈ 277 µM); against Candida albicans it was 33.3 µg/mL (≈ 139 µM); against Pseudomonas aeruginosa, 66.6 µg/mL (≈ 277 µM); against Mucor hiemalis it was 33.3 µg/mL (≈ 139 µM); against Trichosporon oleaginosus, 66.6 µg/mL (≈ 277 µM); in assay [5], 33.3 µg/mL (≈ 139 µM).
Consider `Cc1ccn2c(=O)c3cccn3c(=O)c12`, for which the half-maximal inhibitory concentration (IC50) in assay [1] was greater than 50000 nM; with A549, greater than 50 µM; with MCF7, greater than 50 µM; in assay [3] it was greater than 50 µM; in the assay on L929 it was greater than 50 µM; in assay [4] it was greater than 50 µM. Moreover, the minimum inhibitory concentration (MIC) with Escherichia coli is greater than 66.6 µg/mL; in the assay on Wickerhamomyces anomalus (Hansenula anomala), 66.6 µg/mL (≈ 333 µM); with Saccharomyces cerevisiae, greater than 66.6 µg/mL; against Nocardia sp., 16.6 µg/mL (≈ 82.9 µM); in assay [2], greater than 66.6 µg/mL; in the assay with Staphylococcus aureus it was greater than 66.6 µg/mL. In addition, the minimal inhibitory concentration (MIC) (with Paenibacillus polymyxa; against Candida albicans; in the assay on Pseudomonas aeruginosa; in the assay on Mucor hiemalis; against Trichosporon oleaginosus; in [5]) was greater than 66.6 µg/mL each time.
Turning to `CC(=O)c1c(Cc2ccccc2)[nH]c(=O)c2cccn12`, the IC50 in assay [1] is 2400 nM; in the assay on HUVEC it was 15.5 µM; with A-431 it was 8.45 µM; in the assay with A549, 8.7 µM; with MCF7 it was 14.1 µM; in assay [3], 16.9 µM. Moreover, the IC50 in the assay on L929 was greater than 37.6 µM; in assay [4], 5.3 µM. Moreover, the minimum inhibitory concentration (MIC) with Escherichia coli was greater than 66.6 µg/mL; with Wickerhamomyces anomalus (Hansenula anomala) it was greater than 66.6 µg/mL; in the assay on Saccharomyces cerevisiae, greater than 66.6 µg/mL; in the assay with Nocardia sp. it was 66.6 µg/mL (≈ 250 µM); in assay [2], greater than 66.6 µg/mL; in the assay on Staphylococcus aureus it was greater than 66.6 µg/mL. Moreover, the MIC (in the assay on Paenibacillus polymyxa; with Candida albicans; against Pseudomonas aeruginosa; with Mucor hiemalis; against Trichosporon oleaginosus; in assay [5]) was greater than 66.6 µg/mL throughout.
With `Cc1nc(Cc2ccccc2)c(O)nc1Cc1ccccc1`, the IC50 in assay [1] was greater than 34500 nM; in the assay with A549 it was greater than 34.5 µM; with MCF7, greater than 34.5 µM; in assay [3] it was greater than 34.5 µM; in the assay with L929 it was greater than 34.5 µM; in assay [4], greater than 34.5 µM. Also, the MIC in the assay with Escherichia coli was greater than 66.6 µg/mL; in the assay with Wickerhamomyces anomalus (Hansenula anomala), greater than 66.6 µg/mL; against Saccharomyces cerevisiae, greater than 66.6 µg/mL; with Nocardia sp., 67 µg/mL (≈ 231 µM); in assay [2], greater than 66.6 µg/mL; against Staphylococcus aureus, greater than 66.6 µg/mL. Further, the minimum inhibitory concentration (MIC) (with Paenibacillus polymyxa; in the assay with Candida albicans; against Pseudomonas aeruginosa; with Mucor hiemalis; against Trichosporon oleaginosus; in assay [5]) was greater than 66.6 µg/mL throughout.
`COC(=O)[C@H](CCCCN(O)C(=O)/C=C/c1ccccc1)NC(=O)CC(O)(CC(=O)N[C@@H](CCCCN(O)C(=O)/C=C/c1ccccc1)C(=O)OC)C(=O)O`: the IC50 came out at 1950 nM in [1]; 0.05 µM with HUVEC; 0.1 µM in the assay on A-431; 0.12 µM in the assay on A549; 0.22 µM with MCF7; 0.19 µM in assay [3]. The IC50 turned out to be 1.82 µM with L929 and 0.05 µM in assay [4]. The minimum inhibitory concentration (MIC) (against Escherichia coli; against Wickerhamomyces anomalus (Hansenula anomala); against Saccharomyces cerevisiae; in the assay with Nocardia sp.; in assay [2]; in the assay with Staphylococcus aureus) was greater than 66.6 µg/mL in each case. Besides, the minimum inhibitory concentration (MIC) against Paenibacillus polymyxa was greater than 66.6 µg/mL; against Candida albicans, 33.3 µg/mL (≈ 43.3 µM); with Pseudomonas aeruginosa it was greater than 66.6 µg/mL; against Mucor hiemalis, greater than 66.6 µg/mL; against Trichosporon oleaginosus, 66.6 µg/mL (≈ 86.6 µM); in assay [5] it was greater than 66.6 µg/mL.
